ChEMBL document CHEMBL4732095, “Novel naphthylamide derivatives as dual-target antifungal inhibitors: Design, synthesis and biological evaluation” (Eur J Med Chem, 2021)
Active and inactive are the calls of the source. No cut-off for these calls is given here.

How the values were obtained:
Nakaseomyces glabratus = assay: Antifungal activity against Candida glabrata ATCC 0001 assessed as inhibition of microbial growth by NCCLS protocol based method; format: functional
How it was run: (§1)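 Broth MIC50 determined following NCCLS guidelines in Sabouraud medium, with fungal suspension in 24-well format. Compound tested at 0.0625, 0.125, 0.5, 1, 2, 4, 8 and 16 μg/mL. Plates cultured statically at 35 °C. MIC50 is the lowest concentration giving 50% growth inhibition. Naftifine and fluconazole served as positive controls.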

Candida albicans [1] = assay: Antifungal activity against Candida albicans ATCC SC5314 assessed as reduction in size of fungal cells (reference value: 8.29 micrometer); format: functional
Candida albicans [2] = assay: Antifungal activity against Candida albicans ATCC SC5314 assessed as appearance of disordered ridge arrangement in cytoplasm at 4 ug/ml incubated for 72 hrs by TEM analysis; format: functional, organism-based; conditions: dose 4.0 µg/ml
How it was run: (§2)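 C. albicans SC5314 suspension prepared per NCCLS protocol, exposed to compound at 4 μg/mL and incubated at 35 °C. Sampled at 72 h and 144 h, with a 0 h reference. Samples fixed at 4 °C in 3% glutaraldehyde, washed in PBS, stained with uranium/osmium for 30 min, and imaged by transmission electron microscopy.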

[3] = Hepatotoxicity in mouse infected with Candida albicans SC5314 assessed as effect on alanine aminotransferase level in plasma administered via abdomen for 7 days (reference value: 105 +/- 8.3 IU/L); format: toxicity; conditions: ip, 168 h, time 7 day
[4] = Stability in human plasma assessed as compound remaining incubated for 60 mins; format: ADME, cell-free; conditions: read-out: Stabilty
How it was run: (§3)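 Compound incubated in human plasma. Percent remaining measured at 60 and 120 min.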

Candida albicans SC5314 [5] = assay: Inhibition of SE/CYP51 in Candida albicans ATCC SC5314 assessed as ergosterol level at […] ug/ml incubated for 48 hrs by LC/MS analysis (reference value: 95.1 %); set-up: scale not given: the % may be the effect or the level left; conditions: dose 0.125 µg/ml
Candida albicans [6] = assay: Antifungal activity against Candida albicans ATCC 10231 assessed as inhibition of microbial growth by NCCLS protocol based method; format: functional; how it was run: as §1
Candida albicans SC5314 [7] = assay: Inhibition of SE/CYP51 in Candida albicans ATCC SC5314 assessed as unknown sterol level at […] ug/ml incubated for 48 hrs by LC/MS analysis (reference value: 3.5 %); set-up: scale not given: the % may be the effect or the level left; conditions: dose 0.125 µg/ml
Candida tropicalis = assay: Antifungal activity against Candida tropicalis ATCC 1369 assessed as inhibition of microbial growth by NCCLS protocol based method; format: functional; how it was run: as §1
Candida albicans SC5314 [8] = assay: Inhibition of SE/CYP51 in Candida albicans ATCC SC5314 assessed as squalene level at 4 ug/ml incubated for 48 hrs by LC/MS analysis; set-up: scale not given: the % may be the effect or the level left; conditions: dose 4.0 µg/ml
How it was run: (§4)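 C. albicans SC5314 cells exposed to compound at 0.125, 0.5 or 4 μg/mL for 48 h, alongside untreated, fluconazole and naftifine controls. Sterols (ergosterol, squalene, lanosterol, eburicol, unknown) analysed by LC-MS. Each component expressed as percentage of total sterols from peak area ratios.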

Candida albicans [9] = assay: Antifungal activity against Candida albicans ATCC SC5314 assessed as disappearance of fungal cell boundaries at 4 ug/ml incubated for 72 hrs by TEM analysis; format: functional, organism-based; conditions: dose 4.0 µg/ml; how it was run: as §2
Pichia kudriavzevii = assay: Antifungal activity against Candida krusei ATCC 6258 assessed as inhibition of microbial growth by NCCLS protocol based method; format: functional; how it was run: as §1
[10] = Inhibition of Candida albicans ATCC SC5314 SE incubated for 30 mins by spectrophotometric method
How it was run: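 Enzymes (SE, CYP51) extracted from C. albicans SC5314 using kits. 50 µg enzyme incubated with varying compound concentrations for 30 min at 37 °C in Tris pH 7.4, KCl, MgCl2, 2 mM NADPH, with squalene or eburicol as substrate. Reaction stopped with acetonitrile and centrifuged. Eburicol consumption (CYP51) read by HPLC. Squalene, after sulfuric acid/formaldehyde derivatization, read at 400 nm (SE). IC50 reported.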

Candida albicans [11] = assay: Antifungal activity against Candida albicans ATCC SC5314 assessed as edema cavitation at 4 ug/ml incubated for 72 hrs by TEM analysis; format: functional, organism-based; conditions: dose 4.0 µg/ml; how it was run: as §2
Candida albicans SC5314 [12] = assay: Inhibition of SE/CYP51 in Candida albicans ATCC SC5314 assessed as ergosterol level at 4 ug/ml incubated for 48 hrs by LC/MS analysis (reference value: 95.1 %); set-up: scale not given: the % may be the effect or the level left; conditions: dose 4.0 µg/ml; how it was run: as §4
[13] = Stability in human plasma assessed as compound remaining incubated for 120 mins; format: ADME, cell-free; conditions: read-out: Stabilty; how it was run: as §3
[14] = Toxicity in mouse infected with Candida albicans SC5314 assessed as change in spleen morphology administered via abdomen for 7 days by H and E staining based histological analysis; conditions: in vivo, ip, 168 h, time 7 day
How it was run: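 Mice infected with C. albicans SC5314 by subcutaneous abdominal injection, then randomized into saline, and two compound-treated groups. Treatment given by abdominal injection for 7 days, with body weight monitored. Heart, liver, spleen, lung, kidney and infected abdominal tissue harvested for H&E histology.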

Candida albicans [15] = assay: Antifungal activity against Candida albicans ATCC SC5314 assessed as induction of cell fracture at 10 nM/mL by polarizing microscopy; format: functional, organism-based; conditions: dose 10.0 nmol/ml
How it was run: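 C. albicans ATCC SC5314 observed by polarizing microscopy over treatment time. Untreated, fluconazole- and naftifine-treated control groups were included. Cell density, dividing cells and cell fracture were assessed, with cell counts taken per field.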

Candida albicans [16] = assay: Antifungal activity against Candida albicans ATCC SC5314 assessed as exfoliation of rough ER particles at 4 ug/ml incubated for 72 hrs by TEM analysis; format: functional, organism-based; conditions: dose 4.0 µg/ml; how it was run: as §2
Candida albicans [17] = assay: Antifungal activity against Candida albicans ATCC SC5314 assessed as irregular cell structure at 4 ug/ml incubated for 72 hrs by TEM analysis; format: functional, organism-based; conditions: dose 4.0 µg/ml; how it was run: as §2
Candida albicans [18] = assay: Antifungal activity against Candida albicans ATCC SC5314 assessed as cracked fungal cells at 4 ug/ml incubated for 144 hrs by TEM analysis; format: functional, organism-based; conditions: dose 4.0 µg/ml; how it was run: as §2

Structure (SMILES)	MIC50 (Nakaseomyces glabratus)	Activity (Candida albicans [1])	Activity [3]	remaining at 1 h [4]	Activity (Candida albicans SC5314 [5])	MIC50 (Candida albicans [6])	Activity (Candida albicans SC5314 [7])	MIC50 (Candida tropicalis)	Activity (Candida albicans SC5314 [8])	MIC50 (Pichia kudriavzevii)	IC50 [10]	Activity (Candida albicans SC5314 [12])	remaining at 2 h [13]	Activity [14]	Activity (Candida albicans [15])	further results
CC(NC(=O)c1cccc2ccccc12)C(=O)NC(Cn1ccnc1)C(=O)c1ccccc1 (stereo unspecified)	0.25 µg/mL	7.51 um	106 IU/L	96.3%	66.4%	0.125 µg/mL	5.4%	0.125 µg/mL	27.9%	0.25 µg/mL	961 nM	10.8%	92.1%	Non-Toxic	Active	Activity (Candida albicans [2]): Active; Activity (Candida albicans [9]): Active; Activity (Candida albicans [11]): Active; Activity (Candida albicans [16]): Active; Activity (Candida albicans [17]): Active; Activity (Candida albicans [18]): Active
O=C(NC(Cn1ccnc1)C(=O)NCc1ccncc1)c1ccc2ccccc2c1 (stereo unspecified)	0.125 µg/mL	7.53 um	102 IU/L	94.5%	68.4%	0.25 µg/mL	5%	0.25 µg/mL	20.5%	0.25 µg/mL	685 nM	13.2%	91.6%	Non-Toxic	Active	
